The text below walks through data of ChEMBL document CHEMBL1148782, “Inhibitors of tumor progression loci-2 (Tpl2) kinase and tumor necrosis factor alpha (TNF-alpha) production: selectivity and in vivo antiinflammatory activity of novel 8-substituted-4-anilino-6-aminoquinoline-3-carbonitriles” (J Med Chem, 2007).

≈ marks a conversion by molar mass, not a printed value.

For series [1], the system named is Blood. Put plainly: Inhibition of LPS-stimulated TNFalpha production in human blood. It counts as functional.
The test system of series [2] is Monocyte. Put plainly: Inhibition of LPS-stimulated TNFalpha production in monocytes. It counts as functional, Homo sapiens.
Series [3] has as its target Epidermal growth factor receptor (Homo sapiens, UniProt P00533).
Series [4] deals with Protein kinase C alpha type (Homo sapiens, UniProt P17252). Put plainly: Inhibition of PKCalpha.
Series [5] in a line: Volume of distribution at steady state in Sprague-Dawley rat at 5 mg/kg, iv. It counts as ADME, organism-based. On the set-up: dose 5 mg/kg, route intravenous. The settings on record: in vivo, read-out: Vss. The essentials: (§1)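 Female Sprague-Dawley rats were dosed by the iv or oral route. Parameters are reported as means of individual-animal pharmacokinetic values.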
For series [6], the target named is CaM kinase II (Homo sapiens, UniProt Q13557+Q13555+Q13554+Q9UQM7).
The target in series [7] is Cytochrome P450 3A4 (Homo sapiens, UniProt P08684).
Series [8] can be described thus: Half life in Sprague-Dawley rat at 25 mg/kg, po. It counts as ADME, organism-based. On the set-up: dose 25 mg/kg, route oral. To be noted: in vivo. Summed up: as §1
Series [9] can be described thus: Half life in Sprague-Dawley rat at 5 mg/kg, iv. To be noted: in vivo. It counts as ADME, organism-based. On the set-up: dose 5 mg/kg, route intravenous. Summed up: as §1
The subject of series [10] is Rattus norvegicus. Put plainly: AUC (0 to infinity) in Sprague-Dawley rat at 25 mg/kg, po. It counts as ADME, organism-based, Plasma. More on the design: dose 25 mg/kg, route oral. To be noted: in vivo. Summed up:
as §1

Series [11] concerns the target Mitogen-activated protein kinase 14 (Homo sapiens, UniProt Q16539). Put plainly: Inhibition of p38alpha.
A short description of series [12]: physchem. To be noted: buffer, pH 7.4.
The target of series [13] is MAP kinase-activated protein kinase 2 (Homo sapiens, UniProt P49137). Put plainly: Inhibition of MK2.
The target of series [14] is Ribosomal protein S6 kinase beta-1 (Homo sapiens, UniProt P23443). Put plainly: Inhibition of S6K.
For series [15], the target named is Proto-oncogene tyrosine-protein kinase Src (Homo sapiens, UniProt P12931). Put plainly: Inhibition of Src.
The nature of series [16]: Permeability at pH 7.4 by PAMPA method. It counts as ADME. To be noted: read-out: permeability. Summed up:
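Passive permeability was measured by high-resolution PAMPA at pH 7.4.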

A short description of series [17]: Plasma clearance in Sprague-Dawley rat at 5 mg/kg, iv. More on the design: dose 5 mg/kg, route intravenous. It counts as ADME, organism-based. Summed up: as §1
Series [18] deals with cAMP-dependent protein kinase (PKA) (Homo sapiens, UniProt P22694+P17612+P22612). Put plainly: Inhibition of PKA. It counts as protein assay.
Series [19] in a line: Bioavailability in Sprague-Dawley rat at 25 mg/kg, po. The settings on record: in vivo. It counts as ADME, organism-based. The essentials:
as §1

Series [20] has as its target Mitogen-activated protein kinase kinase kinase 8 (Homo sapiens, UniProt P41279). Briefly: Inhibition of Tpl2 by ELISA. For orientation: ELISA stands for enzyme-linked immunosorbent assay.
The target in series [21] is CYP3A4 (Homo sapiens, UniProt P08684). Put plainly: Inhibition of CYP3A4 at 3 uM. It counts as ADME.
Chain of CYP3A4 (P08684 whole entry): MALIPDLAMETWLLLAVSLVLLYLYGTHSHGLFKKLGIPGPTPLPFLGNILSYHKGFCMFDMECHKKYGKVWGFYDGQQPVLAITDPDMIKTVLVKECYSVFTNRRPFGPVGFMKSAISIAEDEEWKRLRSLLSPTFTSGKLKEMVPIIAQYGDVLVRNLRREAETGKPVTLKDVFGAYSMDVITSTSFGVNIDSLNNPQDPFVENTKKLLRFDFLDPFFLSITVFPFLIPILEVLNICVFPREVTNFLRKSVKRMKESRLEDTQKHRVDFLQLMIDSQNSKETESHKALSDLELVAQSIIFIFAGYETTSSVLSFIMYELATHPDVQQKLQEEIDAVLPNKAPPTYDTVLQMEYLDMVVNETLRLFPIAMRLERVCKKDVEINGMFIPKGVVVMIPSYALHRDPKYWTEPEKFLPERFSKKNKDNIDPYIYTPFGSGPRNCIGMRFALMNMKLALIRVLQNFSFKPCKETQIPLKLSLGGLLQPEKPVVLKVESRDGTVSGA

Chain of Proto-oncogene tyrosine-protein kinase Src (P12931 2-536 limits assumed): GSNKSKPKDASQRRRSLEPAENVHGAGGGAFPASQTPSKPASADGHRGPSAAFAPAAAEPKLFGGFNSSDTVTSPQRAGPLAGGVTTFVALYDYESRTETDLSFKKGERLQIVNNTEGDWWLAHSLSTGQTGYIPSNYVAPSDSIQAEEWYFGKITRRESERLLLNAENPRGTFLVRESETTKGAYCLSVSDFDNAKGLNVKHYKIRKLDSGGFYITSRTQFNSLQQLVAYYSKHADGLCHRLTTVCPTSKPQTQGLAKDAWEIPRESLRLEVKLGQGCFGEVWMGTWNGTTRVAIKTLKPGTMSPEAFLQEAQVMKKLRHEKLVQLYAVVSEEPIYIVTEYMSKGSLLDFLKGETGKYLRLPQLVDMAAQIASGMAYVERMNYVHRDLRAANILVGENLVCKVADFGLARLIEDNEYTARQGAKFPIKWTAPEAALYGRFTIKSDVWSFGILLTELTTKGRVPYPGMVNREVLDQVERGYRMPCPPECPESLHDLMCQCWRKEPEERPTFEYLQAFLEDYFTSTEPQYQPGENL
Chain of MAP kinase-activated protein kinase 2 (P49137 whole entry): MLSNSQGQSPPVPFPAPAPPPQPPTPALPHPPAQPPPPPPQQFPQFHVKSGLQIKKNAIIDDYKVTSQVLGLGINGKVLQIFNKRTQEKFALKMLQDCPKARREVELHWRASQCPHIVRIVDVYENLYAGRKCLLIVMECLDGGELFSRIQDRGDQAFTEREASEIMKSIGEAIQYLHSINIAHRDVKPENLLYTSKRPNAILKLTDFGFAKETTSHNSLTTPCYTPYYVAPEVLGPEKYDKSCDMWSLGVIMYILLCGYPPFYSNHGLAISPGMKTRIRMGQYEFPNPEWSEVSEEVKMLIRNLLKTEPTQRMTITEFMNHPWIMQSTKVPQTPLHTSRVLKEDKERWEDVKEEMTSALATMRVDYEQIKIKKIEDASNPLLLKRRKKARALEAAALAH
Chain of Mitogen-activated protein kinase 14 (Q16539 whole entry): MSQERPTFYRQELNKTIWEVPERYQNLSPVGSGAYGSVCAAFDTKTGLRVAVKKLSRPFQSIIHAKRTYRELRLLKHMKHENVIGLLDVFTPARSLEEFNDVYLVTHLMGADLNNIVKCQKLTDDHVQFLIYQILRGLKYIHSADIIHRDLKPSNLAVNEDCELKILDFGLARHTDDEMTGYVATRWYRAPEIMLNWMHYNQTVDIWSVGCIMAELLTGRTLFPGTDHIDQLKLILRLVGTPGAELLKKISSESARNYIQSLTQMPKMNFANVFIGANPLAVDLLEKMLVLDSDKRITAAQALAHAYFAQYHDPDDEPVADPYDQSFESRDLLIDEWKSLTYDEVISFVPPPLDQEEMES
Chain of Epidermal growth factor receptor (P00533 whole entry): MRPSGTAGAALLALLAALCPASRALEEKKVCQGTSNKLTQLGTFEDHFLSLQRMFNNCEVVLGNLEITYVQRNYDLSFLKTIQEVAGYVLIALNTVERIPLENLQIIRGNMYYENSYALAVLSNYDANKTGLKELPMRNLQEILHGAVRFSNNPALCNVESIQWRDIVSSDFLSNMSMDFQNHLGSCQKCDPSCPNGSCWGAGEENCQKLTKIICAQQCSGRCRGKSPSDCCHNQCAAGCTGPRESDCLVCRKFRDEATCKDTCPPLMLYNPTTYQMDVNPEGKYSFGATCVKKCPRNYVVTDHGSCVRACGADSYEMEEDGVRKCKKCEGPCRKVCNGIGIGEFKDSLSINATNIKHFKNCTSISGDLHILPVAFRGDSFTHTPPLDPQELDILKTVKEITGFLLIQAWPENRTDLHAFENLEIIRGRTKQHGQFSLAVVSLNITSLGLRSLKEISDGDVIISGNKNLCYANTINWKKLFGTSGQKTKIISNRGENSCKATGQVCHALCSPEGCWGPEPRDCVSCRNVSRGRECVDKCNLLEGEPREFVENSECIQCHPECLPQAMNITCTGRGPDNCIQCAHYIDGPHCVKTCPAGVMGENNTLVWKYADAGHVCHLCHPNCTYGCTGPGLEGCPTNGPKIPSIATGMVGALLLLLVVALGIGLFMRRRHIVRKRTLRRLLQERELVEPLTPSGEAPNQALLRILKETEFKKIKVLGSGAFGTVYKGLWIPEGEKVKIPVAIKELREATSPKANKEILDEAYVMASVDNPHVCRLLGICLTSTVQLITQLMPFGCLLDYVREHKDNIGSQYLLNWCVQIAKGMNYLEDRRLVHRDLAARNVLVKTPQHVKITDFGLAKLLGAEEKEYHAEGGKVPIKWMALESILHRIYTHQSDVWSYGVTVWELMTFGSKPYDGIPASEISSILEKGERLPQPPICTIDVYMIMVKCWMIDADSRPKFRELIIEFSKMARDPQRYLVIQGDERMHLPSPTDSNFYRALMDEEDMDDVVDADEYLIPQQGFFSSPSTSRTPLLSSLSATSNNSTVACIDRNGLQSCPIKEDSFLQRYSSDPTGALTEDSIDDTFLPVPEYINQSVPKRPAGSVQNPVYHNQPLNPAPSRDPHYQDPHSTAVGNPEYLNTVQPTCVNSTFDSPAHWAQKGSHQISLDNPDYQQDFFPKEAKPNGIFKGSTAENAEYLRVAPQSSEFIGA
Chain of Mitogen-activated protein kinase kinase kinase 8 (P41279 whole entry): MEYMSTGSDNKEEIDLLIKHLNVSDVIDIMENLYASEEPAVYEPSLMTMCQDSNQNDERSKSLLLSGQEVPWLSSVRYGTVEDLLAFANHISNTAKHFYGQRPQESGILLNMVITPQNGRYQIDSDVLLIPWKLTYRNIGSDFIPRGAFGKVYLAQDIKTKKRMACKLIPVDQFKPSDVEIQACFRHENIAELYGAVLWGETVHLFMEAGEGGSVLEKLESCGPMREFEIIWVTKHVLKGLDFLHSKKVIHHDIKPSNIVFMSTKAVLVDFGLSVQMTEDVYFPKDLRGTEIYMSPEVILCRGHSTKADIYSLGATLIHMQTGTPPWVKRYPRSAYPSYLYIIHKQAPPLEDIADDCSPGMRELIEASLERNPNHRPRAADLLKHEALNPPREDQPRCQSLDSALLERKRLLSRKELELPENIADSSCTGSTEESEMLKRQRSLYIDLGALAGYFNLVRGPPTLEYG
Chain of Ribosomal protein S6 kinase beta-1 (P23443 whole entry): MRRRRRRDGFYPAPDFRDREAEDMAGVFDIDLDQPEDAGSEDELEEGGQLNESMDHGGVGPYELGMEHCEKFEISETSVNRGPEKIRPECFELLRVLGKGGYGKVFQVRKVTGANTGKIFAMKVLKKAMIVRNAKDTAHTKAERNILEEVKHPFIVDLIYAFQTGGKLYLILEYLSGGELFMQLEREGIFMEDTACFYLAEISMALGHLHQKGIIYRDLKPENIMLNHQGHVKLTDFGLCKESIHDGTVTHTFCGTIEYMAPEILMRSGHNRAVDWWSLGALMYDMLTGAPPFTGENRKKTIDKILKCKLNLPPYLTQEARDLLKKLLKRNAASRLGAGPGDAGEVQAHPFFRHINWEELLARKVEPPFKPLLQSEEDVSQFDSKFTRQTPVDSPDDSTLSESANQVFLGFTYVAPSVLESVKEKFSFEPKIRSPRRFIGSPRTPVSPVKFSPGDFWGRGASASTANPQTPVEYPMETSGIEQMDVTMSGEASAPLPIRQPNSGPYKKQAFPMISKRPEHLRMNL
Chain of Cytochrome P450 3A4 (P08684 whole entry): as the sequence (P08684 whole entry) above

`CC(C)c1[nH]cnc1CNc1cc(Cl)c2ncc(C#N)c(Nc3ccc(F)c(Cl)c3)c2c1`: the Activity in [1] is 5.8 µM.
What is called IC50 is the point on the concentration scale where inhibition reaches its midpoint. High values mean weaker potency in that assay, low ones greater potency in that assay. `CN(C)C(=O)c1cc(NCc2c[nH]cn2)cc2c(Nc3ccc(F)c(Cl)c3)c(C#N)cnc12` showed an Activity in [1] of over 10 µM. For the same compound, the Inhibitory concentration in series [2] was over 1000 nM. In series [3], this compound came in with an IC50 of over 20 µM.
Usually half-life stands for how long it takes for the measured level to halve. Higher therefore signals slow decline. Broadly, the solubility is how much of the substance goes into solution per volume. As usually defined, the clearance is a measure of how efficiently the substance is removed, as volume per time. Read a low clearance as inefficient removal. What is called bioavailability is the share of a dose that reaches the circulation, judged against a reference dose that is usually intravenous. The low end stands for little systemic uptake, the high end for much systemic uptake. As for `N#Cc1cnc2c(Cl)cc(NCc3cccc[n+]3[O-])cc2c1Nc1ccc(F)c(Cl)c1`, the 50% inhibitory concentration (IC50) in [4] was over 40 µM; in series [6], over 40 µM; in series [7], 18 µM; in [11] it was over 40 µM; in [13] it was 40.1 µM; in series [14], over 40 µM. For the same compound, the IC50 is over 40 µM in series [15], 2.9 µM in [3] and over 40 µM in series [18]. In series [5], the Vd turned out to be 1.6 L/kg. In [1], this compound gave an Activity of 11.4 µM. The half-life in series [8] is 4.2 h; in series [9], 0.8 h. The compound also came in with an AUC/dose in series [10] of under 10 ng·kg·h/mg/mL. Besides, in series [2], the Inhibitory concentration was determined as 1500 nM. This compound also came in with a solubility in [12] of under 10 µg/mL. The Papp in [16] is under 5 ×10⁻⁶ cm/s. The compound further yielded a clearance in series [17] of 38 mL/min/kg. In addition, in series [19], the bioavailability is under 1%.
On to `COc1cc(NCc2c[nH]cn2)cc2c(Nc3ccc(F)c(Cl)c3)c(C#N)cnc12`, for which the Activity in series [1] was over 10 µM. In addition, the Inhibitory concentration in series [2] is recorded as 3000 nM. Moreover, the IC50 came out at 0.13 µM in series [20] and 2.08 µM in series [3].
`COC(=O)c1[nH]cnc1CNc1cc(Br)c2ncc(C#N)c(Nc3ccc(F)c(Cl)c3)c2c1` came in with an Activity in series [1] of over 20 µM. This compound also gave an Inhibitory concentration in series [2] of 2000 nM.
As usually defined, the inhibition is how much of the control response was suppressed. A high value points to strong suppression. In the case of `N#Cc1cnc2c(F)cc(NCc3c[nH]cn3)cc2c1Nc1ccc(F)c(Cl)c1`, the IC50 in series [4] is over 40 µM; in [11], over 40 µM; in series [13], over 40 µM; in series [14], over 40 µM; in [15] it was 20 µM; in [20], 0.02 µM. For the same compound, the IC50 in series [18] worked out at 10.3 µM. Besides, in series [21], the inhibition at 3 µM came out at 96%. In addition, the Activity in series [1] is over 10 µM. Also, the Inhibitory concentration in [2] is reported as 510 nM.
As to `CCc1[nH]cnc1CNc1cc(Cl)c2ncc(C#N)c(Nc3ccc(F)c(Cl)c3)c2c1`, the Activity in [1] was found to be 7.5 µM.
For `N#Cc1cnc2c(Cl)cc(NCc3cccc(N4CCOCC4)n3)cc2c1Nc1ccc(F)c(Cl)c1`, it took 0.35 µM to reach half-maximal inhibition in [20] (IC50).
For `C[S+]([O-])c1cc(NCc2c[nH]cn2)cc2c(Nc3ccc(F)c(Cl)c3)c(C#N)cnc12` (centres undefined), in series [1], the Activity was determined as 13.3 µM. Besides, the Inhibitory concentration in [2] is 2130 nM. In [3], this compound had an IC50 of 5 µM.
Turning to `N#Cc1cnc2c(C(F)(F)F)cc(NCc3c[nH]cn3)cc2c1Nc1ccc(F)c(Cl)c1`, the Activity in series [1] is over 10 µM. For the same compound, the Inhibitory concentration in series [2] is on record as 600 nM. Moreover, the IC50 is 0.16 µM in series [20] and over 20 µM in series [3].
On to `CN(C)CCCc1[nH]cnc1CNc1cc(Cl)c2ncc(C#N)c(Nc3ccc(F)c(Cl)c3)c2c1`, for which the Activity in [1] was found to be 15.2 µM.
For `CS(=O)(=O)CCn1cnc(CNc2cc(Br)c3ncc(C#N)c(Nc4ccc(F)c(Cl)c4)c3c2)c1`, the Activity in series [1] is over 20 µM. The Inhibitory concentration in [2] turned out to be 1000 nM.
Turning to `N#Cc1cnc2c(Br)cc(NCc3cn[nH]n3)cc2c1Nc1ccc(F)c(Cl)c1`, the IC50 in series [4], in series [14] and in [18] was over 100 µM each time. In series [5], the Vd came out at 2.7 L/kg. In series [1], this compound registered an Activity of 3.5 µM. Also, the figures for the half-life in [8] and in series [9] were 3.9 h and 3.2 h, respectively. For the same compound, in series [10], the AUC/dose was under 10 ng·kg·h/mg/mL. In series [2], this compound returned an Inhibitory concentration of 74 nM. Also, the solubility in series [12] was under 10 µg/mL. Moreover, in series [16], the Papp is under 5 ×10⁻⁶ cm/s. In series [17], this compound showed a clearance of 29 mL/min/kg. For the same compound, the bioavailability in series [19] stood at 2%.
`Cn1cncc1CNc1cc(Cl)c2ncc(C#N)c(Nc3ccc(F)c(Cl)c3)c2c1` had an Activity in series [1] of over 20 µM.
Consider `CC(=O)c1cc(NCc2c[nH]cn2)cc2c(Nc3ccc(F)c(Cl)c3)c(C#N)cnc12`, for which the Activity in [1] was over 10 µM. Also, the Inhibitory concentration in series [2] is 580 nM. The compound also came in with an IC50 in series [3] of 0.156 µM.
`CC(C)c1[nH]cnc1CNc1cc(Br)c2ncc(C#N)c(Nc3ccc(F)c(Cl)c3)c2c1` had an Activity in series [1] of over 20 µM. The compound also had an Inhibitory concentration in series [2] of 2200 nM.
For the compound `N#Cc1cnc2c(OCC(O)CO)cc(NCc3cnc[nH]3)cc2c1Nc1ccc(F)c(Cl)c1` (centres undefined), in [20], the IC50 was 0.83 µM.
Consider `CCCc1[nH]cnc1CNc1cc(Cl)c2ncc(C#N)c(Nc3ccc(F)c(Cl)c3)c2c1`, for which the IC50 in series [4] was over 40 µM; in series [6], over 40 µM; in series [7] it was 16 µM; in [11] it was over 40 µM; in [13] it was 62.7 µM; in series [14], 18.8 µM. The IC50 in series [15] is over 40 µM; in series [18] it was 76.1 µM. In series [5], the Vd was determined as 12.2 L/kg. The same compound yielded an Activity in [1] of 5.6 µM. In addition, the half-life in series [9] was 1.2 h. Further, in [2], the Inhibitory concentration stood at 220 nM. The compound further returned a solubility in series [12] of under 10 µg/mL. Besides, the Papp in series [16] was under 5 ×10⁻⁶ cm/s. The clearance in [17] was over 100 mL/min/kg.
As to `N#Cc1cnc2c(Br)cc(NCc3c[nH]cn3)cc2c1Nc1ccc(F)c(Cl)c1`, the Activity in series [1] was over 10 µM. Moreover, the Inhibitory concentration in series [2] worked out at 370 nM. In series [12], this compound had a solubility of 2 µg/mL (≈ 4.24 µM). The IC50 came to 0.01 µM in [20] and 3.3 µM in series [3].
On to `N#Cc1cnc2c(Cl)cc(NCC(=O)O)cc2c1Nc1ccc(F)c(Cl)c1`, for which the Activity in series [1] is over 20 µM. In series [2], this compound yielded an Inhibitory concentration of over 5000 nM. The IC50 in series [20] turned out to be 0.2 µM.
As to `N#Cc1cnc2c(Br)cc(NC(=O)Cc3cnc[nH]3)cc2c1Nc1ccc(F)c(Cl)c1`, the IC50 in series [20] is over 5 µM.
`N#Cc1cnc2ccc(NCc3c[nH]cn3)cc2c1Nc1ccc(F)c(Cl)c1` showed an Activity in [1] of 3.3 µM. Further, in [2], the Inhibitory concentration is 600 nM.
In turn, `N#Cc1cnc2c(Cl)cc(NCc3nn[nH]n3)cc2c1Nc1ccc(F)c(Cl)c1` gave an Activity in series [1] of over 20 µM. This compound yielded an Inhibitory concentration in series [2] of over 5000 nM. The compound further returned an IC50 in [20] of 0.002 µM.
On to `N#Cc1cnc2c(Cl)cc(NCc3cccnc3)cc2c1Nc1ccc(F)c(Cl)c1`, for which the Activity in series [1] was 20 µM. Further, the Inhibitory concentration in [2] is over 1000 nM. The IC50 in series [3] is over 5 µM.
The compound `N#Cc1cnc2c(Cl)cc(NCCc3c[nH]cn3)cc2c1Nc1ccc(F)c(Cl)c1` returned an Activity in [1] of over 20 µM.
`N#Cc1cnc2c(Br)cc(NCc3cn(CCN4CCOCC4)cn3)cc2c1Nc1ccc(F)c(Cl)c1` showed an Activity in [1] of 8.95 µM. The Inhibitory concentration in [2] is recorded as 430 nM. The same compound yielded a solubility in series [12] of 69 µg/mL (≈ 118 µM).
For the compound `Cn1nccc1CNc1cc(Br)c2ncc(C#N)c(Nc3ccc(F)c(Cl)c3)c2c1`, the Activity in [1] was over 20 µM. The compound also had an Inhibitory concentration in [2] of 665 nM.
